In ChEMBL document CHEMBL1909494, “Synthesis and structure-activity relationship studies of 4-arylthiosemicarbazides as topoisomerase IV inhibitors with Gram-positive antibacterial activity. Search for molecular basis of antibacterial activity of thiosemicarbazides” (Eur J Med Chem, 2011):
≈ marks a conversion by molar mass, not a printed value.

Tested on: Bacillus cereus
Experiment: Antibacterial activity against Bacillus cereus ATCC 11778 by agar dilution method
Format: functional
For `Cc1nnsc1C(=O)NNC(=S)Nc1ccc(Br)cc1`, the MIC was 100 µg/mL (≈ 269 µM). Work on `O=C(NNC(=S)Nc1ccc([N+](=O)[O-])cc1)c1cc2ccccc2[nH]1` yielded an MIC of 50 µg/mL (≈ 141 µM). With `Cc1nnsc1C(=O)NNC(=S)Nc1ccc(Cl)cc1` the MIC was 50 µg/mL (≈ 153 µM). `O=C(NNC(=S)Nc1ccccc1Br)c1cc2ccccc2[nH]1` gave an MIC of 200 µg/mL (≈ 514 µM). `O=C(NNC(=S)Nc1ccccc1F)c1cc2ccccc2[nH]1` gave an MIC of 200 µg/mL (≈ 609 µM). `Cc1nnsc1C(=O)NNC(=S)Nc1ccccc1` gave an MIC of 400 µg/mL (≈ 1360 µM). Molecule `Cc1nnsc1C(=O)NNC(=S)Nc1ccc(Cl)cc1Cl` has an MIC of 100 µg/mL (≈ 276 µM). With `Cc1nnsc1C(=O)NNC(=S)Nc1ccccc1C(F)(F)F` the MIC was 400 µg/mL (≈ 1110 µM).

Tested on: Micrococcus luteus
Experiment: Antibacterial activity against Micrococcus luteus ATCC 9341 by agar dilution method
Format: functional
Molecule `Cc1nnsc1C(=O)NNC(=S)Nc1ccc(Br)cc1` has an MIC of 50 µg/mL (≈ 134 µM). For `O=C(NNC(=S)Nc1ccc([N+](=O)[O-])cc1)c1cc2ccccc2[nH]1`, the MIC was 50 µg/mL (≈ 141 µM). In the case of `Cc1nnsc1C(=O)NNC(=S)Nc1ccc(Cl)cc1`, the MIC is reported as 100 µg/mL (≈ 305 µM). Work on `O=C(NNC(=S)Nc1ccccc1Br)c1cc2ccccc2[nH]1` yielded an MIC of 100 µg/mL (≈ 257 µM). `O=C(NNC(=S)Nc1ccccc1F)c1cc2ccccc2[nH]1` gave an MIC of 100 µg/mL (≈ 305 µM). Molecule `Cc1nnsc1C(=O)NNC(=S)Nc1ccccc1` has an MIC of 100 µg/mL (≈ 341 µM). `Cc1nnsc1C(=O)NNC(=S)Nc1ccc(Cl)cc1Cl` showed an MIC of 100 µg/mL (≈ 276 µM). With `Cc1nnsc1C(=O)NNC(=S)Nc1ccccc1C(F)(F)F` the MIC was 200 µg/mL (≈ 553 µM).

Tested on: Micrococcus luteus
Experiment: Antibacterial activity against Micrococcus luteus ATCC 10240 by agar dilution method
Format: functional
With `Cc1nnsc1C(=O)NNC(=S)Nc1ccc(Br)cc1` the MIC was 100 µg/mL (≈ 269 µM). Molecule `O=C(NNC(=S)Nc1ccc([N+](=O)[O-])cc1)c1cc2ccccc2[nH]1` has an MIC of 50 µg/mL (≈ 141 µM). With `Cc1nnsc1C(=O)NNC(=S)Nc1ccc(Cl)cc1` the MIC was 50 µg/mL (≈ 153 µM). In the case of `O=C(NNC(=S)Nc1ccccc1Br)c1cc2ccccc2[nH]1`, the MIC is reported as 100 µg/mL (≈ 257 µM). In the case of `O=C(NNC(=S)Nc1ccccc1F)c1cc2ccccc2[nH]1`, the MIC is reported as 100 µg/mL (≈ 305 µM). `Cc1nnsc1C(=O)NNC(=S)Nc1ccccc1` gave an MIC of 200 µg/mL (≈ 682 µM). Work on `Cc1nnsc1C(=O)NNC(=S)Nc1ccc(Cl)cc1Cl` yielded an MIC of 100 µg/mL (≈ 276 µM). Work on `Cc1nnsc1C(=O)NNC(=S)Nc1ccccc1C(F)(F)F` yielded an MIC of 200 µg/mL (≈ 553 µM).

Tested on: not listed separately
Experiment: Inhibition of Staphylococcus aureus topoisomerase 4 assessed as inhibition of decatenation of kDNA after 1 hr by agarose gel electrophoresis
Summary of the method: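 kDNA was incubated with 1 unit of topoisomerase IV in decatenation assay buffer with varying compound concentrations at 37 °C for 1 h. Reactions were stopped with 2x STOP buffer plus chloroform/iso-amyl alcohol and run on a 1% agarose gel in TAE for 1.5 h at 80 V, then stained with ethidium bromide. IC50 was the concentration preventing 50% conversion of kDNA to decatenated minicircles, derived from gel densitometry.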
For `Cc1nnsc1C(=O)NNC(=S)Nc1ccc(Br)cc1`, the IC50 was 403 µM. `O=C(NNC(=S)Nc1ccc([N+](=O)[O-])cc1)c1cc2ccccc2[nH]1` showed an IC50 of 14 µM.

Tested on: Bacillus subtilis
Experiment: Antibacterial activity against Bacillus subtilis ATCC 6633 by agar dilution method
Format: functional
For `Cc1nnsc1C(=O)NNC(=S)Nc1ccc(Br)cc1`, the MIC was 100 µg/mL (≈ 269 µM). `O=C(NNC(=S)Nc1ccc([N+](=O)[O-])cc1)c1cc2ccccc2[nH]1` gave an MIC of 50 µg/mL (≈ 141 µM). `Cc1nnsc1C(=O)NNC(=S)Nc1ccc(Cl)cc1` gave an MIC of 50 µg/mL (≈ 153 µM). In the case of `O=C(NNC(=S)Nc1ccccc1Br)c1cc2ccccc2[nH]1`, the MIC is reported as 200 µg/mL (≈ 514 µM). Molecule `O=C(NNC(=S)Nc1ccccc1F)c1cc2ccccc2[nH]1` has an MIC of 100 µg/mL (≈ 305 µM). In the case of `Cc1nnsc1C(=O)NNC(=S)Nc1ccccc1`, the MIC is reported as 400 µg/mL (≈ 1360 µM). For `Cc1nnsc1C(=O)NNC(=S)Nc1ccc(Cl)cc1Cl`, the MIC was 100 µg/mL (≈ 276 µM). Work on `Cc1nnsc1C(=O)NNC(=S)Nc1ccccc1C(F)(F)F` yielded an MIC of 200 µg/mL (≈ 553 µM).

Tested on: Staphylococcus aureus
Experiment: Antibacterial activity against Staphylococcus aureus NCTC 4163 by agar dilution method
Format: functional
With `Cc1nnsc1C(=O)NNC(=S)Nc1ccc(Br)cc1` the MIC was 200 µg/mL (≈ 537 µM). `O=C(NNC(=S)Nc1ccc([N+](=O)[O-])cc1)c1cc2ccccc2[nH]1` gave an MIC of 50 µg/mL (≈ 141 µM). `Cc1nnsc1C(=O)NNC(=S)Nc1ccc(Cl)cc1` gave an MIC of 100 µg/mL (≈ 305 µM). Work on `O=C(NNC(=S)Nc1ccccc1Br)c1cc2ccccc2[nH]1` yielded an MIC of 200 µg/mL (≈ 514 µM). Molecule `O=C(NNC(=S)Nc1ccccc1F)c1cc2ccccc2[nH]1` has an MIC of 200 µg/mL (≈ 609 µM). Work on `Cc1nnsc1C(=O)NNC(=S)Nc1ccccc1` yielded an MIC of 400 µg/mL (≈ 1360 µM). `Cc1nnsc1C(=O)NNC(=S)Nc1ccc(Cl)cc1Cl` gave an MIC of 100 µg/mL (≈ 276 µM). Molecule `Cc1nnsc1C(=O)NNC(=S)Nc1ccccc1C(F)(F)F` has an MIC of 100 µg/mL (≈ 277 µM).

Tested on: Staphylococcus epidermidis
Experiment: Antibacterial activity against Staphylococcus epidermidis ATCC 12228 by agar dilution method
Format: functional
`Cc1nnsc1C(=O)NNC(=S)Nc1ccc(Br)cc1` gave an MIC of 200 µg/mL (≈ 537 µM). `O=C(NNC(=S)Nc1ccc([N+](=O)[O-])cc1)c1cc2ccccc2[nH]1` gave an MIC of 50 µg/mL (≈ 141 µM). Molecule `Cc1nnsc1C(=O)NNC(=S)Nc1ccc(Cl)cc1` has an MIC of 50 µg/mL (≈ 153 µM). For `O=C(NNC(=S)Nc1ccccc1Br)c1cc2ccccc2[nH]1`, the MIC was 200 µg/mL (≈ 514 µM). `O=C(NNC(=S)Nc1ccccc1F)c1cc2ccccc2[nH]1` showed an MIC of 200 µg/mL (≈ 609 µM). `Cc1nnsc1C(=O)NNC(=S)Nc1ccccc1` gave an MIC of 400 µg/mL (≈ 1360 µM). For `Cc1nnsc1C(=O)NNC(=S)Nc1ccc(Cl)cc1Cl`, the MIC was 100 µg/mL (≈ 276 µM). In the case of `Cc1nnsc1C(=O)NNC(=S)Nc1ccccc1C(F)(F)F`, the MIC is reported as 200 µg/mL (≈ 553 µM).

Tested on: Staphylococcus aureus
Experiment: Antibacterial activity against Staphylococcus aureus ATCC 6538 by agar dilution method
Format: functional
In the case of `Cc1nnsc1C(=O)NNC(=S)Nc1ccc(Br)cc1`, the MIC is reported as 200 µg/mL (≈ 537 µM). Work on `O=C(NNC(=S)Nc1ccc([N+](=O)[O-])cc1)c1cc2ccccc2[nH]1` yielded an MIC of 50 µg/mL (≈ 141 µM). For `Cc1nnsc1C(=O)NNC(=S)Nc1ccc(Cl)cc1`, the MIC was 100 µg/mL (≈ 305 µM). Molecule `O=C(NNC(=S)Nc1ccccc1Br)c1cc2ccccc2[nH]1` has an MIC of 200 µg/mL (≈ 514 µM). `O=C(NNC(=S)Nc1ccccc1F)c1cc2ccccc2[nH]1` showed an MIC of 200 µg/mL (≈ 609 µM). In the case of `Cc1nnsc1C(=O)NNC(=S)Nc1ccccc1`, the MIC is reported as 400 µg/mL (≈ 1360 µM). With `Cc1nnsc1C(=O)NNC(=S)Nc1ccc(Cl)cc1Cl` the MIC was 100 µg/mL (≈ 276 µM). `Cc1nnsc1C(=O)NNC(=S)Nc1ccccc1C(F)(F)F` gave an MIC of 400 µg/mL (≈ 1110 µM).

Tested on: Staphylococcus aureus
Experiment: Antibacterial activity against Staphylococcus aureus ATCC 29213 by agar dilution method
Format: functional
`Cc1nnsc1C(=O)NNC(=S)Nc1ccc(Br)cc1` gave an MIC of 200 µg/mL (≈ 537 µM). `O=C(NNC(=S)Nc1ccc([N+](=O)[O-])cc1)c1cc2ccccc2[nH]1` gave an MIC of 50 µg/mL (≈ 141 µM). In the case of `Cc1nnsc1C(=O)NNC(=S)Nc1ccc(Cl)cc1`, the MIC is reported as 50 µg/mL (≈ 153 µM). In the case of `O=C(NNC(=S)Nc1ccccc1Br)c1cc2ccccc2[nH]1`, the MIC is reported as 100 µg/mL (≈ 257 µM). For `O=C(NNC(=S)Nc1ccccc1F)c1cc2ccccc2[nH]1`, the MIC was 200 µg/mL (≈ 609 µM). With `Cc1nnsc1C(=O)NNC(=S)Nc1ccccc1` the MIC was 400 µg/mL (≈ 1360 µM). For `Cc1nnsc1C(=O)NNC(=S)Nc1ccc(Cl)cc1Cl`, the MIC was 100 µg/mL (≈ 276 µM). `Cc1nnsc1C(=O)NNC(=S)Nc1ccccc1C(F)(F)F` gave an MIC of 200 µg/mL (≈ 553 µM).

Tested on: Staphylococcus aureus
Experiment: Antibacterial activity against Staphylococcus aureus ATCC 25923 by agar dilution method
Format: functional
Molecule `Cc1nnsc1C(=O)NNC(=S)Nc1ccc(Br)cc1` has an MIC of 100 µg/mL (≈ 269 µM). Work on `O=C(NNC(=S)Nc1ccc([N+](=O)[O-])cc1)c1cc2ccccc2[nH]1` yielded an MIC of 50 µg/mL (≈ 141 µM). With `Cc1nnsc1C(=O)NNC(=S)Nc1ccc(Cl)cc1` the MIC was 50 µg/mL (≈ 153 µM). In the case of `O=C(NNC(=S)Nc1ccccc1Br)c1cc2ccccc2[nH]1`, the MIC is reported as 100 µg/mL (≈ 257 µM). In the case of `O=C(NNC(=S)Nc1ccccc1F)c1cc2ccccc2[nH]1`, the MIC is reported as 100 µg/mL (≈ 305 µM). In the case of `Cc1nnsc1C(=O)NNC(=S)Nc1ccccc1`, the MIC is reported as 400 µg/mL (≈ 1360 µM). `Cc1nnsc1C(=O)NNC(=S)Nc1ccc(Cl)cc1Cl` gave an MIC of 100 µg/mL (≈ 276 µM). `Cc1nnsc1C(=O)NNC(=S)Nc1ccccc1C(F)(F)F` gave an MIC of 50 µg/mL (≈ 138 µM).
